A selection: hits, their analogues and other compounds. The true share with any hit is near 2.5%.
TRPC4 potent = TRPC4 (mouse) allosteric potentiation; Q9QUQ5; HEK293 TRPC4beta/mu-opioid, DAMGO EC20, Fluo-4 Ca2+ flux; hits give high values; B-score at 10 µM; 310,000 compounds, 0.42% hits; AID 2227;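 active = B-score of calcium response area above 5 SD of library B-scores, with initial fluorescence ratio within 5 SD of library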;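 also: B-score of integrated fluorescence ratio over time as area under calcium response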
Platelet DG rel = modulates dense granule release in human platelets; 300,000 compounds, 0.22% hits; human platelet-rich plasma, SFLLRN dense granule ATP release, luminescence; inhibition, %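 (compounds screened at 7.5 µM in platelet-rich plasma)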; AID 1663;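 active = mean replicate score, as percent of positive control, at or above 50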
TRPC4 agonist = opens the mouse TRPC4 cation channel | B-score at 10 µM | 310,000 compounds, 0.49% hits | Q9QUQ5 | HEK293 TRPC4beta/mu-opioid, Fluo4 calcium fluorescence; hits give high values | AID 2237;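 active = B-score above 5 SD of library B-scores, and initial fluorescence ratio not above library mean plus 5 SD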;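 also: positive B-score marks a calcium rise read as TRPC4 activation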
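Material: TRPC4beta and mu-opioid receptor HEK293 stable cells | Incubation: 45 min room-temperature Fluo4 loading, 110 s read | Detection: Kinetic Fluo4 calcium fluorescence | Measure: Integrated baseline-normalised fluorescence ratio, converted to per-well B score | Benchmarks: Low control buffer alone, high control maximal DAMGO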
TRPC6 inhibitor = inhibitors of mouse TRPC6 channel; HEK293-TRPC6, membrane potential dye, ACh-evoked depolarization; hits give low values; AID 2553; B-score at 10 µM; Q61143; 310,000 compounds, 1.1% hits;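 active = B-score under library mean minus 3 SD, initial fluorescence not abnormally high, positive integrated signal ratio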;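 also: B-score derived from integrated fluorescence ratio over the kinetic read; more negative B-score means stronger inhibition of depolarization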
TRPC6 activator = activates the mouse TRPC6 cation channel; B-score at 10 µM; 310,000 compounds, 0.13% hits; HEK293-TRPC6 membrane potential dye fluorescence; hits give high values; Q61143;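 active = B-score of the integrated fluorescence ratio above library mean plus 3 SD, and starting fluorescence ratio within library mean plus 5 SD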;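 also: higher score means more depolarization so channel activation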
TRPC4 inh = inhibitors of mouse TRPC4 channel. AID 2247. B-score at 10 µM. HEK293 TRPC4beta/mu-opioid, DAMGO-evoked Fluo4 calcium flux; hits give low values. Q9QUQ5. 300,000 compounds, 0.39% hits;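 active = B-score over 3 SD under the library average, no early fluorescence shift, positive overall ratio signal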
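Assay system: HEK293 cells with stable TRPC4beta plus mu-opioid receptor expression. Dosing: single dose. Measured by: Fluo4 Ca2+ flux fluorescence. Also added: DAMGO in two steps, submaximal then maximal. Read-out: B score from integrated Fluo4 fluorescence ratio.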
TRPC4 sel inh 2 = second selectivity test of TRPC6 inhibitors: effect on mouse TRPC4. 920 compounds, 42% hits. inhibition, % at 10 µM. shares compounds with TRPC6 inhibitor. HEK293 TRPC4/MOR, membrane potential dye fluorescence; channel activated by saturating DAMGO dose;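 active = compounds whose fluorescence signal differed from control wells by over 3 SD, either direction, in both duplicate plates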
TRPC4 spec = tests whether TRPC6 inhibitors also affect mouse TRPC4; shares compounds with TRPC6 inhibitor; HEK293 TRPC4/mu-opioid, membrane potential fluorescence; activity change, negative = inhibition, % at 10 µM; 920 compounds, 61% hits; AID 2777;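 active = rise or fall in signal beyond 3 SD of buffer-only wells in both replicate plates, either sign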;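 also: integrated kinetic ratio of fluorescence range over baseline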
HEK293 MPD ctr 2-1 = second counter-screen for TRPC6 inhibitors: parental HEK293 cells | signal change vs control, % at 10 µM | parental HEK293 membrane potential dye fluorescence; maximal acetylcholine challenge after compound addition | 920 compounds, 31% hits | shares compounds with TRPC6 inhibitor;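 active = membrane potential signal moving either way by over 3 SD of the maximum-effect control, in both duplicate plates, meaning non-specific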
HEK293 MPD ctr-1 = checks TRPC6 inhibitor effects in parental HEK293 cells; 920 compounds, 60% hits; shares compounds with TRPC6 inhibitor; AID 2780; membrane potential signal change, % at 10 µM; parental HEK293 membrane potential dye fluorescence;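 active = membrane potential signal shifting up or down by more than 3 SD of buffer-only wells, on both duplicate plates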
HEK293 MPD ctr-2 = checks TRPC6 modulator effects in parental HEK293 cells | shares compounds with TRPC6 inhibitor | membrane potential signal change, % at 10 µM | AID 488924 | 2,400 compounds, 51% hits | membrane potential dye fluorescence;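 active = membrane potential signal moves up or down beyond 5 SD from buffer-only wells, on both duplicate plates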
HEK293 MPD ctr 2-2 = second counter-screen for TRPC6 modulators: effect in parental HEK293 cells. shares compounds with TRPC6 inhibitor. membrane potential dye fluorescence; after compound, maximal acetylcholine stimulation. inhibition, % at 10 µM. 2,400 compounds, 14% hits;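 active = membrane potential signal drops by more than 5 SD from the mean control signal, in both duplicate plates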;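 also: plate controls were acetylcholine ECmax control wells for no effect and buffer only wells for full effect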
TRPC4/MOR mod = mouse TRPC4 off-target activity of TRPC6 modulators. shares compounds with TRPC6 inhibitor. HEK293 TRPC4/mu-opioid, membrane potential fluorescence. percent change from control (negative = decrease, positive = increase), % at 10 µM. 2,400 compounds, 69% hits;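 active = membrane potential signal moved up or down beyond 5 SD of buffer control wells, in both duplicate plates, actives on both sides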;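 also: plate controls were assay buffer wells for no effect and DAMGO maximal-effect wells for full effect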
TRPC4 ctr inh 2 = mouse TRPC4 off-target activity of TRPC6 modulators, second screen; shares compounds with TRPC6 inhibitor; HEK293 TRPC4/mu-opioid, membrane potential dye fluorescence; stimulated with maximal-effect DAMGO; inhibition, % at 10 µM; 2,400 compounds, 55% hits;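 active = drop in membrane potential signal beyond 5 SD of the control wells in both duplicate plates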;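 also: TRPC4 counter screen for TRPC6 hits run under conditions tuned for TRPC6 not TRPC4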
TRPC6 inh conf = confirmation of mouse TRPC6 inhibitors; shares compounds with TRPC6 inhibitor; HEK293-TRPC6, membrane potential dye, ACh-evoked depolarization; inhibition, % at 10 µM; 3,300 compounds, 43% hits; AID 488960;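 active = fluorescence ratio falls more than 5 SD below the full-stimulation control mean, in both duplicate runs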;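 also: integrated fluorescence ratio of peak minus minimum over baseline after agonist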
TRPC6 act conf = confirmation of mouse TRPC6 activators; AID 488961; 2,800 compounds, 11% hits; shares compounds with TRPC6 inhibitor; HEK293-TRPC6 membrane potential dye fluorescence, FDSS; activation, % at 10 µM;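 active = ratio signal rise beyond 5 SD above unstimulated control wells' mean, seen in both duplicate runs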;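 also: plate controls were buffer EC0 wells for no effect and acetylcholine ECmax response for full effect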
* = called active by the depositor; i = inactive; . = no result given.

SMILES	TRPC4 potent	Platelet DG rel	TRPC4 agonist	TRPC6 inhibitor	TRPC6 activator	TRPC4 inh	HEK293 MPD ctr-2	HEK293 MPD ctr 2-2	TRPC4/MOR mod	TRPC4 ctr inh 2	TRPC6 inh conf	TRPC6 act conf	others
Cc1cc(N2CCOCC2)c2c(N)cc(C)c(C)c2n1	i	10	i	-11*	i	i	-357%*	87%*	-54%*	54%*	58%*	i
CCN(CC)CCCNC(=O)CCC(=O)Nc1ccc2nc(N3CCC(C)CC3)cc(C)c2c1	i	4	i	-6.1*	i	i	136%*	i	22%*	i	i	.
CC(C)(C)n1nnnc1C(c1ccccc1)N1CCc2ccccc2C1 (stereo unspecified)	i	-4	i	-7.6*	i	i	.	.	.	.	i	i	TRPC4 sel inh 2=i;TRPC4 spec=12%*;HEK293 MPD ctr 2-1=i;HEK293 MPD ctr-1=6.8%*
Cc1cc(OCC(=O)NC2CCN(Cc3ccccc3)CC2)c2c(C)cc(=O)oc2c1	i	4	i	-6.1*	i	i	-82%*	i	-26%*	i	i	i
O=C(NCc1cnc2ccccn12)C1CCC(=O)N(Cc2cccc(F)c2)C1 (stereo unspecified)	i	-3	i	i	i	i	.	.	.	.	.	.
CCOC(=O)NC(=O)C(=CNc1ccccc1C)C(=O)NC(=O)OCC	i	-4	i	i	i	i	.	.	.	.	.	.
Cc1cc(C)c(C#N)c(SCCN2CCOCC2)n1	i	-2	i	i	i	i	.	.	.	.	.	.
COc1ccccc1C(=O)C1CCCN(C(=O)CCc2ccccn2)C1 (stereo unspecified)	i	1	i	i	i	i	.	.	.	.	.	.
CC(C)CCNC(=S)Nc1ccc2nc3n(c(=O)c2c1)CCCCC3	i	-6	i	-5.2*	i	i	i	i	i	i	i	i
Cc1cc(NCCCCO)n2c(nc3ccccc32)c1C#N	i	9	i	i	i	i	.	.	.	.	.	.
CC1=NN(c2ccc(C(=O)OC(C)C)cc2)C(=O)/C1=C\C=C\c1ccco1	i	2	i	-6.3*	i	i	i	i	i	45%*	i	i
COc1ccc(NC(=O)CSc2nnc(CN3CCOCC3)n2C)cc1Cl	i	1	i	i	i	i	.	.	.	.	.	.
CCN(CC)c1ccc(C2Nc3cccc4cccc(c34)N2)cc1	i	10	i	-5.5*	i	i	i	i	i	i	i	i
NNc1cc([N+](=O)[O-])cc2c1C(=O)N(Cc1ccccc1)S2=O (stereo unspecified)	i	4	i	i	i	i	.	.	.	.	.	.
CCN(CC)C(=O)CSc1nc2ccccc2c(=O)n1-c1cccc(OC)c1	i	-6	i	-5.9*	12*	i	158%*	i	36%*	i	i	73%*
CC1(C)Cc2c(C#N)c(NCc3ccco3)nc(-c3ccco3)c2CO1	i	-116	i	i	i	i	.	.	.	.	.	.
CN(C)C(=O)C(CCN1CCC(O)(c2ccc(Cl)cc2)CC1)(c1ccccc1)c1ccccc1	i	3	50*	-5.4*	i	i	115%*	i	78%*	112%*	61%*	.
Cc1oc(-c2ccccc2F)nc1CS(=O)CC(=O)NC1CC1 (stereo unspecified)	i	-3	i	i	i	i	.	.	.	.	.	.
O=C(c1ccc(Cl)c(S(=O)(=O)N2CCOCC2)c1)N(c1ccccn1)C1CCCCC1	i	-20	i	-6*	i	i	170%*	i	30%*	i	i	.
Brc1ccc(/C=N/Nc2ccc3ccccc3n2)cc1	i	-1	i	i	i	i	.	.	.	.	.	.
CCC(C)NC(=O)COCc1cc(-c2ccc3c(c2)OCO3)on1 (stereo unspecified)	i	-6	i	i	i	i	.	.	.	.	.	.
N=c1c(C(=O)NCCc2ccccc2)cc2c(=O)n3ccccc3nc2n1CCCN1CCOCC1	i	1	i	i	i	i	.	.	.	.	.	.
CCN(CC)C(=O)c1sc2c(c1C)c(=O)n(-c1ccc(C)c(C)c1)c(=O)n2CC(=O)NCC1CCCO1 (stereo unspecified)	i	10	i	i	i	i	.	.	.	.	.	.
Cc1cc(Br)ccc1OCCCCNC(C)(C)C	i	1	i	i	i	i	.	.	.	.	.	.
COC(=O)/N=C/c1c(NCc2ccccc2)nc2c(C)cccn2c1=O	i	-3	i	i	i	i	.	.	.	.	.	.
CC1CN(S(=O)(=O)c2ccc(C(=O)N(CCCN(C)C)c3nc4c(Cl)cccc4s3)cc2)CC(C)O1 (stereo unspecified)	i	-5	i	-7.5*	i	i	i	i	-14%*	68%*	i	i
O=C(O)c1cc(N/N=C/c2ccc3c(c2)OCO3)ccc1Cl	i	14	i	i	i	i	.	.	.	.	.	.
CCOC(=O)N1CCC(N2Cc3cccc(C(=O)N4CCN(c5cccc(Cl)c5)CC4)c3C2=O)CC1	i	1	i	-6.3*	i	i	100%*	i	22%*	i	42%*	.

Screening data: PubChem BioAssay, several laboratories
